Results taken from ChEMBL document CHEMBL4017500 (J Med Chem, 2017).
Calls of active or inactive are those of the source. No cut-off for these calls is given here.

Key:
[1] = test system: Bacteria; experiment: Binding affinity to bacterial CoCoNDM-1 expressed in Escherichia coli BL21(DE3) assessed as CoCoNDM-1-compound ternary complex formation at 1 equiv by 1H […] spectroscopic method
[2] = test system: Escherichia coli; experiment: Inhibition of NDM1 in Escherichia coli isolate Ch8.69 assessed as potentiation of imipenem-induced antibacterial activity by measuring imipenem MIC at 100 mg/L after 18 to 20 hrs by broth microdilution assay (reference value: 4 mg/L)
[3] = test system: Escherichia coli; experiment: Inhibition of NDM1 in Escherichia coli isolate Ah8.73 assessed as potentiation of imipenem-induced antibacterial activity by measuring imipenem MIC at 100 mg/L after 18 to 20 hrs by broth microdilution assay (reference value: 16 mg/L)
[4] = test system: Bacteria; experiment: Binding affinity to bacterial NDM-1 expressed in Escherichia coli BL21(DE3) assessed as Zn2+ stripping at
Summary of the method: (§1)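 NDM-1 (8 μM final) in 50 mM HEPES pH 7.5 mixed with compound at 0–128 μM for 30 min. Then dialyzed 4 h against metal-free 50 mM HEPES pH 7.5. Residual Zn(II) measured by ICP-AES at 213.856 nm.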

[5] = test system: Escherichia coli; experiment: Inhibition of NDM1 in Escherichia coli isolate Ah8.71 assessed as potentiation of imipenem-induced antibacterial activity by measuring imipenem MIC at 100 mg/L after 18 to 20 hrs by broth microdilution assay (reference value: 16 mg/L)
[6] = test system: HEK293; experiment: Cytotoxicity against HEK293 cells assessed as change in morphology up to 400 uM after 4 to 24 hrs by microscopic assay; assay type: cell-based; conditions: human
Summary of the method: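 HEK293 cells treated as in the viability assay (4 or 24 h, DMSO vehicle control). Imaged by epifluorescence microscopy at 20X magnification to assess growth and morphology.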

[7] = Inhibition of bacterial MBP-fused NDM1 expressed in Escherichia coli BL21(DE3) ausing chromacef as substrate preincubated for 20 mins followed by substrate addition measured after 0.3 mins; set-up: species or system Bacteria
Summary of the method: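 Preincubated 20 min, then 3 μM substrate (~3×KM) added. A442 followed ~0.3 min at 25 °C. Activity scaled to uninhibited (100%) and no-enzyme (0%) controls, fitted to a Hill-type equation.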

[8] = Metal chelating activity assessed as Co2+-compound complex formation at 1 equiv by 1H NMR spectroscopic method; assay type: functional
Summary of the method: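 Apo-NDM-1 concentrated to ~1 mM and given 2 equivalents of CoCl2, in 50 mM HEPES, 150 mM NaCl, 10% D2O, pH 6.8. Compounds, from DMSO stocks of 50–100 mM, titrated in. 1H NMR spectra recorded at 292 K at 300.16 MHz.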

[9] = test system: Escherichia coli; experiment: Effect on growth of Escherichia coli isolate Ah8.75 at 100 mg/L after 18 to 20 hrs by broth microdilution assay
Summary of the method: (§2)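 Mueller-Hinton broth microdilution per CLSI, triplicate. blaNDM-1 clinical isolates grown from OD600 0.1 to 0.224 (~1–2 × 10^8 CFU/mL), diluted 3 μL into 4997 μL MH, and 100 μL added to 100 μL of compound (100 mg/L) alone. Incubated 37 °C for 18–20 h, then scored for growth.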

[10] = biological target: Metallo-beta-lactamase type 2 (Klebsiella pneumoniae) (UniProt C7C422); experiment: Inhibition of NDM1 in Klebsiella pneumoniae isolate Pd1.53 assessed as potentiation of imipenem-induced antibacterial activity by measuring imipenem MIC at 100 mg/L after 18 to 20 hrs by broth microdilution assay (reference value: 8 mg/L)
[11] = biological target: Metallo-beta-lactamase type 2 (Klebsiella pneumoniae) (UniProt C7C422); experiment: Inhibition of NDM1 in Klebsiella pneumoniae isolate Pd1.54 assessed as potentiation of imipenem-induced antibacterial activity by measuring imipenem MIC at 100 mg/L after 18 to 20 hrs by broth microdilution assay (reference value: 8 mg/L)
[12] = test system: Klebsiella pneumoniae; experiment: Effect on growth of Klebsiella pneumoniae isolate Pd1.49 at 100 mg/L after 18 to 20 hrs by broth microdilution assay; summary of the method: as §2
[13] = biological target: 72 kDa type IV collagenase (Homo sapiens) (UniProt P08253); experiment: Inhibition of human MMP2 (Tyr110 to Asp452 residues) expressed in yeast at 10 uM using Mca-Pro-LeuGly-Leu-Dpa-Ala-Arg-NH2.AcOH as substrate preincubated for 30 mins followed by substrate addition measured after 20 mins by fluorescence assay relative to control
Summary of the method: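 Human recombinant MMP-2 (1.16 U/well) or MMP-12 (0.007 U/well) in 50 mM HEPES, 10 mM CaCl2, 0.05% Brij-35, pH 7.5. Enzyme and inhibitor pre-incubated 30 min at 37 °C, then OmniMMP fluorogenic substrate (4 μM) added. Fluorescence rise followed 20 min at ex/em 320/400 nm. Activity relative to no-inhibitor wells, with 200 μM NSA as 0%. Run in triplicate.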

[14] = test system: Bacteria; experiment: Inhibition of bacterial MBP-fused NDM1 expressed in Escherichia coli BL21(DE3) ausing fluorocillin as substrate preincubated for 20 mins followed by substrate addition measured at 1 sec time interval for 25 mins in presence of ZnSO4 by fluorescence assay
[15] = biological target: Carbonic anhydrase 2 (Homo sapiens) (UniProt P00918); experiment: Inhibition of human carbonic anhydrase 2 at 10 uM using p-nitrophenyl acetate as substrate preincubated for 10 mins followed by substrate addition measured for 15 mins
Summary of the method: (§3)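 hCAII (100 nM) in 50 mM HEPES pH 8.0 pre-incubated with inhibitor for 10 min at 30 °C. p-Nitrophenyl acetate (500 μM) then added and absorbance at 405 nm followed 15 min. Activity relative to no-inhibitor wells, with 50 μM benzene sulfonamide as 0%. Run in triplicate.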

[16] = test system: Escherichia coli; experiment: Effect on growth of Escherichia coli isolate Ah8.71 at 100 mg/L after 18 to 20 hrs by broth microdilution assay; summary of the method: as §2
[17] = biological target: Beta-lactamase VIM-2 (Pseudomonas aeruginosa, UniProt Q9K2N0); experiment: Inhibition of Pseudomonas aeruginosa VIM2 expressed in Escherichia coli BL21(DE3) using fluorocillin as substrate preincubated for 10 mins followed by substrate addition measured after 20 mins by HTS assay
[18] = test system: Bacteria; experiment: Binding affinity to bacterial NDM-1 expressed in Escherichia coli BL21(DE3) assessed as Zn2+ stripping at 24 uM after 30 mins by equilibrium dialysis method relative to control; summary of the method: as §1
[19] = test system: Klebsiella pneumoniae; experiment: Effect on growth of Klebsiella pneumoniae isolate Pd1.55 at 100 mg/L after 18 to 20 hrs by broth microdilution assay; summary of the method: as §2
[20] = test system: Bacteria; experiment: Binding affinity to bacterial CoCoNDM-1 expressed in Escherichia coli BL21(DE3) assessed as CoCoNDM-1-compound ternary complex formation at 1 equiv by 1H NMR spectroscopic method
Summary of the method: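 Apo-NDM-1 concentrated to ~1 mM and loaded with 2 equiv CoCl2. Samples in 50 mM HEPES, 150 mM NaCl, 10% D2O, pH 6.8. Compounds from 50–100 mM DMSO stocks titrated in ~5 μL aliquots. 1H spectra recorded at 292 K, 300.16 MHz.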

[21] = biological target: Carbonic anhydrase 2 (Homo sapiens) (UniProt P00918); experiment: Inhibition of human carbonic anhydrase 2 at 50 to 100 uM using p-nitrophenyl acetate as substrate preincubated for 10 mins followed by substrate addition measured for 15 mins; summary of the method: as §3

Sequence of Metallo-beta-lactamase type 2 (Klebsiella pneumoniae) (C7C422 whole entry): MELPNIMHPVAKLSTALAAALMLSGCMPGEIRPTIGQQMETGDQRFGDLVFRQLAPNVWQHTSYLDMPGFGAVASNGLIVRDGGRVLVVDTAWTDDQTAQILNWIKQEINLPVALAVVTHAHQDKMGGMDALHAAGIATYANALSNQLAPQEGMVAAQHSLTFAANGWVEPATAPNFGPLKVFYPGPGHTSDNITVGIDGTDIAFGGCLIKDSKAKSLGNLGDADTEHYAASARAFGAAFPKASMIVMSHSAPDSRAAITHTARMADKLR
Sequence of 72 kDa type IV collagenase (Homo sapiens) (P08253 110-660 limits assumed): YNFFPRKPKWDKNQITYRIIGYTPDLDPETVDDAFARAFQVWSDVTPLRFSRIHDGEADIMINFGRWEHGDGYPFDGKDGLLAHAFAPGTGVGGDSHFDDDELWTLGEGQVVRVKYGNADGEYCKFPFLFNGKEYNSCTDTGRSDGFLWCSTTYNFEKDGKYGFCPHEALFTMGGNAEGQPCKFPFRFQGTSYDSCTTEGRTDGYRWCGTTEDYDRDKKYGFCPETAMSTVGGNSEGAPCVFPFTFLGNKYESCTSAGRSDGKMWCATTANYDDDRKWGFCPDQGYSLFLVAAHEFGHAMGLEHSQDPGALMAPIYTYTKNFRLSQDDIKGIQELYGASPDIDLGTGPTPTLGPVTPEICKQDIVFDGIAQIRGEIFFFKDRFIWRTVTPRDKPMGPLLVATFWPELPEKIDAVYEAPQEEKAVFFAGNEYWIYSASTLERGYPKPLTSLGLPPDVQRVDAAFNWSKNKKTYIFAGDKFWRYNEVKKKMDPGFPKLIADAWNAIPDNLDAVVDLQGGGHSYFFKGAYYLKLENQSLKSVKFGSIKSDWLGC

Nc1cccc(-c2cc(C(=O)O)nc(C(=O)O)c2)c1
Activity [1]: Active | MIC [2]: 0.5 µg/mL | MIC [3]: 0.5 µg/mL | Activity [4]: inactive | MIC [5]: 1 µg/mL | Activity [6]: Non-Toxic | IC50 [7]: 320 nM | Activity [8]: Active | Activity [9]: Non-Toxic | MIC [10]: 0.5 µg/mL | MIC [11]: 0.5 µg/mL | Activity [12]: Non-Toxic | inhibition [13]: < 6% | inhibition [14]: Active | inhibition [15]: inactive | Activity [16]: Non-Toxic | IC50 [17]: 210 nM | Activity [18]: 10 to 20% | Activity [19]: Non-Toxic | Activity [20]: Active | inhibition [21]: < 50%
